Test [1] can be described thus: Growth inhibition of apoptosis-resistant human OE21 cells after 72 hrs by MTT assay. The format is functional, cell-based. As to conditions: OE21, 72 h. In outline: (§1)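 Cells seeded at 10 000 to 40 000 cells/mL, depending on line, and plated 24 h before treatment. Cultured 72 h with or without (control) compound. Viable cells measured by MTT reduction to formazan, absorbance at 570 nm (reference 630 nm). IC50 reported as mean ± SEM. Media carried 4 mM glutamine, gentamicin and penicillin-streptomycin. B16F10 grown in RPMI with 10% heat-inactivated FCS.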
A general note: Formazan colour is commonly taken as a measure of viable cells.

Test [2] relates to B16-F10. The experiment in a line: Growth inhibition of apoptosis-sensitive mouse B16F10 cells after 72 hrs by MTT assay. The format is functional, cell-based. As to conditions: B16-F10, 72 h. In outline: as §1
Test [3] in a line: Growth inhibition of apoptosis-resistant human U373 cells after 72 hrs by MTT assay. As to conditions: U373 MG. The format is functional, cell-based, U-373MG ATCC. In outline:
as §1

In test [4] the test system is SK-MEL-28. Briefly: Growth inhibition of apoptosis-resistant human SK-MEL-28 cells after 72 hrs by MTT assay. The test is classed as functional, cell-based. The note with it: SK-MEL-28, 72 h. In outline:
as §1

In test [5] the test system is A549. The experiment in a line: Growth inhibition of apoptosis-resistant human A549 cells after 72 hrs by MTT assay. As to conditions: A549, 72 h. The format is functional, cell-based. In outline: as §1
Test [6] deals with Hs 683. The experiment in a line: Growth inhibition of apoptosis-sensitive human Hs 683 cells after 72 hrs by MTT assay. The format is functional, cell-based. The note with it: Hs 683, 72 h. In outline: as §1
Test [7] relates to B16-F10. Briefly: Cytostatic effect against apoptosis-sensitive mouse B16F10 cells assessed as impairment of cell population development at 20 uM by quantitative video microscopy.
Test [8] has as its system B16-F10. Briefly: Cytostatic effect against apoptosis-sensitive mouse B16F10 cells assessed as impairment of cell population development at 20 uM by quantitative video microscopy. The format is functional, cell-based. In outline: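 Computer-assisted phase-contrast microscopy (quantitative videomicroscopy) of B16F10 cells in RPMI with 10% heat-inactivated FCS, monitored 72 h without (control) or with compound. Time-lapse image sequences built into movies. Growth level taken as ratio of cell counts in first versus last frames. Cells counted in 1 mm2 fields at G×20, triplicate conditions, five fields each (15 fields per condition), mean ± SEM.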

Calls of active or inactive are those of the source. The calls are words filed in the database; no cut-off is given here.

The results in this text go back to ChEMBL document CHEMBL1157774, “Investigations of fungal secondary metabolites with potential anticancer activity” (J Nat Prod, 2010).

For orientation: IC50 means the concentration that gives 50% inhibition. Regarding `O=C1N[C@@H]2C(=C[C@H](O)[C@@H](O)[C@H]2O)c2cc3c(c(O)c21)OCO3` [NARCICLASINE], the IC50 in test [1], in test [2], in test [3], in test [4], in test [5] and in test [6] was 0.05 µM in each case.
`C/C=C/C=C/C(=O)C1=C(O)[C@@]2(C)C3C(C(=O)CC/C=C/C)=C(O)[C@@]4(C)C1[C@]1(C)O[C@@]4(O)[C@@]3(C)O[C@@]12O` [DIHYDROTRICHODIMEROL]: the 50% inhibitory concentration (IC50) in test [1] turned out to be 28 µM; in test [2], 3 µM; in test [3], 25 µM; in test [4], 33 µM; in test [5] it was 33 µM; in test [6] it was 34 µM. Moreover, the inhibition entry in test [7] was “Active”.
In the case of `C/C=C/C=C/C(=O)[C@@H]1[C@@H]([C@]2(C)OC(=O)C(C)=C2O)C2\C(=C(O)/C=C/C=C/C)C(=O)[C@]1(C)C(=O)[C@@]2(C)O` [BISLONGIQUINOLIDE], the IC50 in test [1] is 9 µM; in test [2] it was 3 µM; in test [3], 4 µM; in test [4], 8 µM; in test [5], 11 µM; in test [6], 22 µM.
On to `C[C@@H]1[C@@]2(C)CC[C@@H]3[C@H]2CC[C@@]1(C)O[C@@]3(C)O` [SEIRICARDINE B], for which the IC50 in test [1], in test [2], in test [3], in test [4], in test [5] and in test [6] was over 100 µM throughout.
Take `C[C@@H]1[C@@]2(C)CC[C@@H]3[C@H]2CC[C@@]1(C)O[C@]3(C)O` [SEIRICARDINE C]: the IC50 in test [1], in test [2], in test [3], in test [4], in test [5] and in test [6] was over 100 µM in each case.
Consider `O[C@H]1[C@H]2c3cc4c(cc3CN3CCC(=C[C@@H]1O)[C@H]23)OCO4` [LYCORINE], for which the IC50 in test [1], in test [2], in test [3], in test [4], in test [5] and in test [6] was 2 µM throughout. Moreover, the inhibition entry in test [8] is “Active”.
